# Measurements: ChEMBL document CHEMBL1149485, “Structure-activity relationships of uridine 5'-diphosphate analogues at the human P2Y6 receptor” (J Med Chem, 2006)
# The source made the active and inactive calls. The rule behind the calls is not given here.
# Molecular target: T1, P2Y purinoceptor 4 (Homo sapiens, UniProt P51582)
# Assay: Agonist activity at human recombinant P2Y4 receptor expressed in 1321N1 cells assessed as PLC-mediated [3H]IP production
# Type: functional, cell-based
# T1 sequence (P51582 whole entry): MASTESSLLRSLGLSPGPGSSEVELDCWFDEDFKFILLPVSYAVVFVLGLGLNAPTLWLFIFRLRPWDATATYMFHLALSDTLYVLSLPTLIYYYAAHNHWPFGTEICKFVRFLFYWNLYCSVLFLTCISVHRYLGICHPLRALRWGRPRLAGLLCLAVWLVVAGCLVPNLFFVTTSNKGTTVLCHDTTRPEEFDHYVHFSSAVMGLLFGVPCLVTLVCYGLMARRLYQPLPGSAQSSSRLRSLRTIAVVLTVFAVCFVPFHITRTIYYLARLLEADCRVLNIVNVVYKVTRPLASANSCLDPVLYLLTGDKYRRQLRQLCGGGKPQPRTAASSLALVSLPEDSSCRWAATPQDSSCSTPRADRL
row,EC50,SMILES
1,3100 nM,O=c1ccn([C@@H]2O[C@H](COP(=O)(O)OP(=O)(O)O)C[C@H]2O)c(=O)[nH]1

# Molecular target: T2, P2Y purinoceptor 2 (Homo sapiens, UniProt P41231)
# T2 sequence (P41231 whole entry): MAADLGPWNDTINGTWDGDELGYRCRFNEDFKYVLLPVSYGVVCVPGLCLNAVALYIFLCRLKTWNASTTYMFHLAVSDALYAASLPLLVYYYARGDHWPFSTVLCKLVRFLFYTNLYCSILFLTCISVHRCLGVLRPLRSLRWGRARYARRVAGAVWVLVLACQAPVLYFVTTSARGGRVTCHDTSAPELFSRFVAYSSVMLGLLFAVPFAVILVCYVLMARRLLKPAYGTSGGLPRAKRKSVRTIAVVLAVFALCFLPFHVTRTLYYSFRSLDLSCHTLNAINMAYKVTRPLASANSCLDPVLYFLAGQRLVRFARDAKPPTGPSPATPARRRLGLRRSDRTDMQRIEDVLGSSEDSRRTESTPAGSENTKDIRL
# Assay: Agonist activity at human recombinant P2Y2 receptor expressed in 1321N1 cells assessed as PLC-mediated [3H]IP production relative to UTP
# Type: functional, cell-based
row,Ratio EC50,SMILES
1,1.3,N[C@@H]1[C@H](O)[C@@H](COP(=O)(O)OP(=O)(O)O)O[C@H]1n1ccc(=O)[nH]c1=O
2,2,O=c1ccn([C@@H]2C3C[C@@]3(COP(=O)(O)OP(=O)(O)O)[C@@H](O)[C@H]2O)c(=O)[nH]1 (some centres undefined)
3,17,O=c1[nH]c(=O)n([C@@H]2O[C@H](COP(=O)(O)OP(=O)(O)O)[C@@H](O)[C@H]2O)cc1I
4,54,Nc1nc2c(ncn2[C@@H]2O[C@H](COP(=O)(O)OP(=O)(O)O)[C@@H](O)[C@H]2O)c(=O)[nH]1
5,0.71,O=c1ccn([C@@H]2O[C@H](COP(=O)(O)OP(=O)(O)O)[C@@H](O)[C@H]2O)c(=S)[nH]1
6,100,[N-]=[N+]=N[C@@H]1[C@H](O)[C@@H](COP(=O)(O)OP(=O)(O)O)O[C@H]1n1ccc(=O)[nH]c1=O
7,24,Cn1c(=O)ccn([C@@H]2O[C@H](COP(=O)(O)OP(=O)(O)O)[C@@H](O)[C@H]2O)c1=O
8,0.53,O=c1[nH]c(=S)ccn1[C@@H]1O[C@H](COP(=O)(O)OP(=O)(O)O)[C@@H](O)[C@H]1O
9,17,O=c1ccn([C@@H]2O[C@H](COP(=O)(O)OP(=O)(O)O)C[C@H]2O)c(=O)[nH]1
10,110,Nc1ccn([C@@H]2O[C@H](COP(=O)(O)OP(=O)(O)O)[C@@H](O)[C@H]2O)c(=O)n1
11,1.7,Nc1ncnc2c1ncn2[C@@H]1O[C@H](COP(=O)(O)OP(=O)(O)O)[C@@H](O)[C@H]1O [ADENOSINE DIPHOSPHATE]
12,11,O=c1ccn([C@@H]2O[C@H](COP(=O)(O)OP(=O)(O)O)[C@@H](O)[C@@H]2F)c(=O)[nH]1

# Molecular target: T3, P2Y purinoceptor 6 (Homo sapiens, UniProt Q15077)
# T3 sequence (Q15077 whole entry): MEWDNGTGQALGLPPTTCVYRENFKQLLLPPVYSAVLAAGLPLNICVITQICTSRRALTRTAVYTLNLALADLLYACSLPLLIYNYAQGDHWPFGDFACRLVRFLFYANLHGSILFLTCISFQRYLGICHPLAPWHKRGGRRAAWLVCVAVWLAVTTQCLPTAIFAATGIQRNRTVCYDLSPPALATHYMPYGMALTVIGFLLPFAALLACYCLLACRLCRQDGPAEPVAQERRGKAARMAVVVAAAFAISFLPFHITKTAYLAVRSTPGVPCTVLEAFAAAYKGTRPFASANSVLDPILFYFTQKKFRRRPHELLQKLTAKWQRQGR
# Assay: Agonist activity at human recombinant P2Y6 receptor expressed in 1321N1 cells assessed as PLC-mediated [3H]IP production at 10 uM realtive to UDP
# Type: functional, cell-based
# Procedure, shortened: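 Human P2Y6 in 1321N1 cells prelabelled with myo-[3H]inositol, then exposed to agonist at 10 μM in Hepes pH 7.3 with LiCl for 20 min at 37 °C. [3H]inositol phosphates were isolated by Dowex anion exchange. Response is expressed as % of the effect of a maximally effective UDP concentration in the same experiment.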
row,Efficacy,SMILES
1,< 50%,CCSc1ccn([C@@H]2O[C@H](COP(=O)(O)OP(=O)(O)OC[C@H]3O[C@@H](n4ccc(SCC)nc4=O)[C@H](O)[C@@H]3O)[C@@H](O)[C@H]2O)c(=O)n1
2,< 50%,O=c1nc(SCc2ccccc2)ccn1[C@@H]1O[C@H](COP(=O)(O)OP(=O)(O)OC[C@H]2O[C@@H](n3ccc(SCc4ccccc4)nc3=O)[C@H](O)[C@@H]2O)[C@@H](O)[C@H]1O

# Molecular target: T1, P2Y purinoceptor 4
# Assay: Agonist activity at human recombinant P2Y4 receptor expressed in 1321N1 cells assessed as PLC-mediated [3H]IP production relative to UTP at 10 uM
# Type: functional, cell-based
row,Activity,SMILES
1,inactive,Nc1ccn([C@@H]2O[C@H](COP(=O)(O)OP(=O)(O)O)[C@@H](O)[C@H]2O)c(=O)n1
2,inactive,Nc1ncnc2c1ncn2[C@@H]1O[C@H](COP(=O)(O)OP(=O)(O)O)[C@@H](O)[C@H]1O [ADENOSINE DIPHOSPHATE]

# Molecular target: T2, P2Y purinoceptor 2
# Assay: Agonist activity at human recombinant P2Y2 receptor expressed in 1321N1 cells assessed as PLC-mediated [3H]IP production
# Type: functional, cell-based
row,EC50,SMILES
1,810 nM,O=c1ccn([C@@H]2O[C@H](COP(=O)(O)OP(=O)(O)O)C[C@H]2O)c(=O)[nH]1

# Molecular target: T3, P2Y purinoceptor 6
# Assay: Agonist activity at human recombinant P2Y6 receptor expressed in 1321N1 cells assessed as PLC-mediated [3H]IP production relative to UDP
# Type: functional, cell-based
# Procedure, shortened: (§1)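 Stable 1321N1 astrocytoma line expressing human P2Y6, grown to confluence and labelled 12 h in serum-free, inositol-free DMEM with 0.4 μCi myo-[3H]inositol. Agonists were added in Hepes pH 7.3 with LiCl for 20 min at 37 °C. The reaction was stopped with ice-cold 50 mM formic acid, neutralised with NH4OH, and [3H]inositol phosphates separated on Dowex AG 1-X8. EC50 came from four-parameter logistic fits; ratio to UDP EC50. Triplicates, ≥3 experiments.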
row,Ratio EC50,SMILES
1,300,N[C@@H]1[C@H](O)[C@@H](COP(=O)(O)OP(=O)(O)O)O[C@H]1n1ccc(=O)[nH]c1=O
2,> 7000,O=c1ccn([C@@H]2C3C[C@@]3(COP(=O)(O)OP(=O)(O)O)[C@@H](O)[C@H]2O)c(=O)[nH]1 (some centres undefined)
3,1.1,O=c1[nH]c(=O)n([C@@H]2O[C@H](COP(=O)(O)OP(=O)(O)O)[C@@H](O)[C@H]2O)cc1I
4,500,Nc1nc2c(ncn2[C@@H]2O[C@H](COP(=O)(O)OP(=O)(O)O)[C@@H](O)[C@H]2O)c(=O)[nH]1
5,4,O=c1ccn([C@@H]2O[C@H](COP(=O)(O)OP(=O)(O)O)[C@@H](O)[C@H]2O)c(=S)[nH]1
6,120,[N-]=[N+]=N[C@@H]1[C@H](O)[C@@H](COP(=O)(O)OP(=O)(O)O)O[C@H]1n1ccc(=O)[nH]c1=O
7,250,Cn1c(=O)ccn([C@@H]2O[C@H](COP(=O)(O)OP(=O)(O)O)[C@@H](O)[C@H]2O)c1=O
8,6,O=c1[nH]c(=S)ccn1[C@@H]1O[C@H](COP(=O)(O)OP(=O)(O)O)[C@@H](O)[C@H]1O
9,190,O=c1ccn([C@@H]2O[C@H](COP(=O)(O)OP(=O)(O)O)C[C@H]2O)c(=O)[nH]1
10,1000,Nc1ccn([C@@H]2O[C@H](COP(=O)(O)OP(=O)(O)O)[C@@H](O)[C@H]2O)c(=O)n1
11,> 7000,Nc1ncnc2c1ncn2[C@@H]1O[C@H](COP(=O)(O)OP(=O)(O)O)[C@@H](O)[C@H]1O [ADENOSINE DIPHOSPHATE]
12,420,O=c1ccn([C@@H]2O[C@H](COP(=O)(O)OP(=O)(O)O)[C@@H](O)[C@@H]2F)c(=O)[nH]1

# Molecular target: T3, P2Y purinoceptor 6
# Assay: Agonist activity at human recombinant P2Y6 receptor expressed in 1321N1 cells assessed as PLC-mediated [3H]IP production
# Type: functional, cell-based
# Procedure, shortened: as §1
row,EC50,SMILES
1,3900 nM,N[C@@H]1[C@H](O)[C@@H](COP(=O)(O)OP(=O)(O)O)O[C@H]1n1ccc(=O)[nH]c1=O
2,15 nM,O=c1[nH]c(=O)n([C@@H]2O[C@H](COP(=O)(O)OP(=O)(O)O)[C@@H](O)[C@H]2O)cc1I
3,45000 nM,Nc1nc2c(ncn2[C@@H]2O[C@H](COP(=O)(O)OP(=O)(O)O)[C@@H](O)[C@H]2O)c(=O)[nH]1
4,60 nM,O=c1ccn([C@@H]2O[C@H](COP(=O)(O)OP(=O)(O)O)[C@@H](O)[C@H]2O)c(=S)[nH]1
5,1500 nM,[N-]=[N+]=N[C@@H]1[C@H](O)[C@@H](COP(=O)(O)OP(=O)(O)O)O[C@H]1n1ccc(=O)[nH]c1=O
6,3300 nM,Cn1c(=O)ccn([C@@H]2O[C@H](COP(=O)(O)OP(=O)(O)O)[C@@H](O)[C@H]2O)c1=O
7,230 nM,O=c1ccn([C@]23CC2[C@H](COP(=O)(O)OP(=O)(O)O)[C@@H](O)C3)c(=O)[nH]1 (some centres undefined)
8,2300 nM,CSc1ccn([C@@H]2O[C@H](COP(=O)(O)OP(=O)(O)O)[C@@H](O)[C@H]2O)c(=O)n1
9,1100 nM,O=C(O)CCSc1ccn([C@@H]2O[C@H](COP(=O)(O)OP(=O)(O)O)[C@@H](O)[C@H]2O)c(=O)n1
10,80 nM,O=c1[nH]c(=S)ccn1[C@@H]1O[C@H](COP(=O)(O)OP(=O)(O)O)[C@@H](O)[C@H]1O
11,2500 nM,O=c1ccn([C@@H]2O[C@H](COP(=O)(O)OP(=O)(O)O)C[C@H]2O)c(=O)[nH]1
12,1700 nM,O=C(O)CSc1ccn([C@@H]2O[C@H](COP(=O)(O)OP(=O)(O)O)[C@@H](O)[C@H]2O)c(=O)n1
13,560 nM,C=CCSc1ccn([C@@H]2O[C@H](COP(=O)(O)OP(=O)(O)O)[C@@H](O)[C@H]2O)c(=O)n1
14,88000 nM,Nc1ccn([C@@H]2O[C@H](COP(=O)(O)OP(=O)(O)O)[C@@H](O)[C@H]2O)c(=O)n1
15,3500 nM,O=c1ccn([C@@H]2O[C@@]3(COP(=O)(O)OP(=O)(O)O)C[C@H]3[C@H]2O)c(=O)[nH]1
16,800 nM,O=c1nc(SCc2ccccc2)ccn1[C@@H]1O[C@H](COP(=O)(O)OP(=O)(O)O)[C@@H](O)[C@H]1O
17,8800 nM,O=C(O)CCCSc1ccn([C@@H]2O[C@H](COP(=O)(O)OP(=O)(O)O)[C@@H](O)[C@H]2O)c(=O)n1
18,65000 nM,Nc1ncnc2c1ncn2[C@@H]1O[C@H](COP(=O)(O)OP(=O)(O)O)[C@@H](O)[C@H]1O [ADENOSINE DIPHOSPHATE]
19,13 nM,O=c1ccn([C@@H]2O[C@H](COP(=O)(O)OP(=O)(O)O)[C@@H](O)[C@H]2O)c(=O)[nH]1 [URIDINE_DIPHOSPHATE]
20,280 nM,CCSc1ccn([C@@H]2O[C@H](COP(=O)(O)OP(=O)(O)O)[C@@H](O)[C@H]2O)c(=O)n1
21,5500 nM,O=c1ccn([C@@H]2O[C@H](COP(=O)(O)OP(=O)(O)O)[C@@H](O)[C@@H]2F)c(=O)[nH]1
22,4900 nM,CCCCCCSc1ccn([C@@H]2O[C@H](COP(=O)(O)OP(=O)(O)O)[C@@H](O)[C@H]2O)c(=O)n1
23,2300 nM,O=c1ccn([C@@H]2O[C@H](COP(=O)(O)OP(=O)(O)OC[C@H]3O[C@@H](n4ccc(=O)[nH]c4=O)[C@H](O)[C@@H]3O)[C@@H](O)[C@H]2O)c(=O)[nH]1
24,18000 nM,NC(=O)CSc1ccn([C@@H]2O[C@H](COP(=O)(O)OP(=O)(O)O)[C@@H](O)[C@H]2O)c(=O)n1

# Molecular target: T1, P2Y purinoceptor 4
# Assay: Agonist activity at human recombinant P2Y4 receptor expressed in 1321N1 cells assessed as PLC-mediated [3H]IP production relative to UTP
# Type: functional, cell-based
row,Ratio EC50,SMILES
1,16,N[C@@H]1[C@H](O)[C@@H](COP(=O)(O)OP(=O)(O)O)O[C@H]1n1ccc(=O)[nH]c1=O
2,1.7,O=c1ccn([C@@H]2C3C[C@@]3(COP(=O)(O)OP(=O)(O)O)[C@@H](O)[C@H]2O)c(=O)[nH]1 (some centres undefined)
3,55,O=c1[nH]c(=O)n([C@@H]2O[C@H](COP(=O)(O)OP(=O)(O)O)[C@@H](O)[C@H]2O)cc1I
4,90,Nc1nc2c(ncn2[C@@H]2O[C@H](COP(=O)(O)OP(=O)(O)O)[C@@H](O)[C@H]2O)c(=O)[nH]1
5,4.8,O=c1ccn([C@@H]2O[C@H](COP(=O)(O)OP(=O)(O)O)[C@@H](O)[C@H]2O)c(=S)[nH]1
6,15,[N-]=[N+]=N[C@@H]1[C@H](O)[C@@H](COP(=O)(O)OP(=O)(O)O)O[C@H]1n1ccc(=O)[nH]c1=O
7,47,Cn1c(=O)ccn([C@@H]2O[C@H](COP(=O)(O)OP(=O)(O)O)[C@@H](O)[C@H]2O)c1=O
8,0.32,O=c1[nH]c(=S)ccn1[C@@H]1O[C@H](COP(=O)(O)OP(=O)(O)O)[C@@H](O)[C@H]1O
9,42,O=c1ccn([C@@H]2O[C@H](COP(=O)(O)OP(=O)(O)O)C[C@H]2O)c(=O)[nH]1
10,7.1,O=c1ccn([C@@H]2O[C@H](COP(=O)(O)OP(=O)(O)O)[C@@H](O)[C@@H]2F)c(=O)[nH]1
